Measurements reported in ChEMBL document CHEMBL1123878, “Potential antitumor agents. 50. In vivo solid-tumor activity of derivatives of N-[2-(dimethylamino)ethyl]acridine-4-carboxamide” (J Med Chem, 1987).
Active and inactive are the calls of the source. The calls are words filed in the database; no cut-off is given here.

How the values were obtained:
[1] = Lipophilicity index (Rm) (HPLC); format: physicochemical
[2] = Selectivity ratio of IC50 of HCT to IC50 of L1210 cell lines; format: functional
[3] = test system: Lewis lung carcinoma cell line; assay: Percentage increase in life span of tumor bearing animals compared to non treated, tumor-bearing controls when treated at the optimal dose of 4.5 mg/kg/day intraperitoneally; IA denotes inactive; format: functional, organism-based; conditions: Mus musculus
How it was run: (§1)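 Drug was given ip in 0.1 mL 30% v/v ethanol/water. For P388, 10^6 cells were inoculated ip and dosing was on days 1, 5 and 9, with >20% significant. For Lewis lung, 10^6 cells were inoculated iv and dosing was on days 5, 9 and 13, with >40% significant. The read-out is % lifespan increase over untreated controls.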

P388 [4] = assay: Percentage increase in life span of tumor bearing animals compared to non treated, tumor-bearing controls when treated at the optimal dose of 4.5 mg/kg/day intraperitoneally; format: functional; conditions: Mus musculus, P388, ip; route intraperitoneal
HCT-8 = assay: Inhibition of human colon tumor (HCT-8) cell growth in culture; format: functional, cell-based
How it was run: (§2)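 IC50 is the drug concentration, in nM, that inhibits growth of the cultured cell line by 50%.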

P388 [5] = assay: (§3) Percentage increase in life span of tumor bearing animals compared to non treated, tumor-bearing controls when treated at the optimal dose of 20 mg/kg/day intraperitoneally; format: functional; conditions: Mus musculus, P388, ip; route intraperitoneal
[6] = test system: Lewis lung carcinoma cell line; assay: as §3; format: functional; conditions: Mus musculus, ip, route intraperitoneal
L1210 = assay: Inhibition murine leukemia L1210 cell growth in culture; format: functional, cell-based; conditions: Mus musculus; how it was run: as §2
P388 [7] = assay: Percentage increase in life span of tumor bearing animals compared to non treated, tumor-bearing controls when treated at the optimal dose of 225 mg/kg/day intraperitoneally; IA denotes inactive; format: functional, organism-based; conditions: Mus musculus; how it was run: as §1
[8] = test system: Lewis lung carcinoma cell line; assay: Percentage increase in life span of tumor bearing animals compared to non treated, tumor-bearing controls when treated at the optimal dose of 100 mg/kg/day intraperitoneally; IA denotes inactive; format: functional, organism-based; conditions: Mus musculus; how it was run: as §1
[9] = test system: Lewis lung carcinoma cell line; assay: Percentage increase in life span of tumor bearing animals compared to non treated, tumor-bearing controls when treated at the optimal dose of 150 mg/kg/day intraperitoneally; format: functional; conditions: Mus musculus, ip, route intraperitoneal
P388 [10] = assay: Percentage increase in life span of compound-treated, tumor bearing animals compared to non treated, tumor-bearing controls when treated at the optimal dose of 150 mg/kg/day intraperitoneally; format: functional; conditions: Mus musculus, P388, ip; route intraperitoneal
P388 [11] = assay: Percent increase in life span of P388 tumor bearing animals compared to non treated, tumor-bearing controls when treated at the optimal dose of 150 mg/kg/day; IA denotes inactive; format: functional, organism-based; conditions: Mus musculus
[12] = Base strength is expressed as pKa, determined in water at 25 degrees Centigrade by spectrophotometric method.; format: physicochemical
Nucleic Acid [13] = assay: Binding constant to poly(dG-dC)DNA by ethidium bromide displacement; format: nucleic-acid assay
How it was run: (§4)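 Association constants derived from the drug concentration displacing 50% of bound ethidium from the polynucleotide, assuming competitive binding of drug and ethidium to DNA.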

Nucleic Acid [14] = assay: Binding constant to poly(dA-dT)DNA by ethidium bromide displacement; format: nucleic-acid assay; how it was run: as §4
P388 [15] = assay: Percentage increase in life span of tumor bearing animals compared to non treated, tumor-bearing controls when treated at the optimal dose of 150 mg/kg/day intraperitoneally; IA denotes inactive; format: functional, organism-based; conditions: Mus musculus; how it was run: as §1
P388 [16] = assay: Percentage increase in life span of tumor bearing animals compared to non treated, tumor-bearing controls when treated at the optimal dose of 66 mg/kg/day intraperitoneally; format: functional; conditions: Mus musculus, P388, ip; route intraperitoneal
P388 [17] = assay: Percent increase in life span of P388 cells compared to non treated, tumor-bearing controls when treated at the optimal dose of 225 mg/kg/day; IA denotes inactive; format: functional, organism-based; conditions: Mus musculus

SMILES | Rm [1] | Ratio [2] | IC50 (HCT-8) [nM] | IC50 (L1210) [nM] | pKa [12] | further results
CN(C)CCNC(=O)c1cccc2c(N)c3ccccc3nc12 | -1.11 | 3.7 | 55 |  |  | ILS [3]: inactive; ILS at 4.5 mg/kg/day (P388 [4]): 98%
CN(C)CCNC(=O)c1cccc2cc3cccc(Cl)c3nc12.Cl.Cl | -0.21 |  |  | 6.9 |  | ILS at 20 mg/kg/day (P388 [5]): 91%; ILS at 20 mg/kg/day [6]: 92%
Cc1ccc2cc3ccccc3nc2c1C(=O)NCCN(C)C.Cl.Cl | -0.21 |  |  | 12700 |  | ILS (P388 [7]): inactive; ILS [8]: inactive
Cc1cccc2nc3c(C(=O)NCCN(C)C)cccc3cc12.Cl.Cl.O.O | -0.12 | 7 | 980 | 140 |  | ILS at 150 mg/kg/day [9]: 60%; ILS at 150 mg/kg/day (P388 [10]): 61%
CN(C)CCNC(=O)c1cccc2nc3ccccc3cc12.Cl.Cl | -0.56 |  |  | 17900 | 4.24 | ILS (P388 [11]): inactive; Log K (Nucleic Acid [13]): 7.7; Log K (Nucleic Acid [14]): 6.87
CN(C)CCNC(=O)c1ccc2cc3ccccc3nc2c1.Cl.Cl | -0.53 |  |  | 8100 | 3.94 | ILS (P388 [15]): inactive
CN(C)CCNC(=O)c1cccc2cc3ccccc3nc12.Cl.Cl | -0.2 | 8.6 | 900 | 105 | 3.54 | ILS at 66 mg/kg/day (P388 [16]): 91%
CN(C)CCNC(=O)c1ccc2nc3ccccc3cc2c1.Cl.Cl | -0.57 |  |  | 9300 | 4.37 | ILS (P388 [17]): inactive
